Source: PubChem
An excerpt weighted towards active compounds, which were near 1.5% of everything screened.
Casp6 inh = inhibitors of human caspase-6; inhibition, % at 12.5 µM; AID 686996; hit rate 0.53% among 350,000; purified caspase-6, Z-VEID-R110 cleavage fluorescence; P55212;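 active means mean inhibition across replicates at least about 35%, with every replicate also reaching that limit, limit read from the data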
Target sequence (P55212 24-179 limits assumed): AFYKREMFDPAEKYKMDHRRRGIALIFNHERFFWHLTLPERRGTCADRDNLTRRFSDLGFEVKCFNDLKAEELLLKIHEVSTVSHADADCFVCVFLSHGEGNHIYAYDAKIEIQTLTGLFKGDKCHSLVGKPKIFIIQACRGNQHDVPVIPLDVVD
Target sequence (P55212 194-293 limits assumed): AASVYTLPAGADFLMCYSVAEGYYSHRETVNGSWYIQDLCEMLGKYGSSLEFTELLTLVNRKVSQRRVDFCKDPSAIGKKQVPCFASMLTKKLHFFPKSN
DNMT1 inh = DNMT1 (human) enzyme inhibition. P26358. DNMT1 molecular beacon, Hinp1I cleavage, fluorescence. inhibition (reported as % activation of signal), % at 10 µM. hit rate 0.83% among 360,000. AID 588458
NS3 helicase inh = blocks Hepatitis C virus NS3 helicase unwinding | NS3 helicase DNA unwinding, Cy5 molecular beacon fluorescence | inhibition, % at 10.9 µM | hit rate 0.56% among 290,000;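 active means inhibition above the mean of all tested compounds plus 3 SD, set per campaign, cut at about 35% in these data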
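Compound dosing – single dose, 10.9 µM nominal final, DMSO 0.8% final · System – NS3 helicase fragment of HCV · Buffer or medium – MOPS pH 6.5, MgCl2, DTT, Tween20, BSA · Signal – Cy5 beacon fluorescence read at start and 1 h · Also added – annealed dual-labelled DNA beacon duplex, ATP-started · Schedule – 1 h at 25 °C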
NSD2 inh = blocks human histone methyltransferase NSD2; O96028; NSD2 peptide methylation, AlphaScreen, 120 min; inhibition, % at 12.5 µM; hit rate 0.54% among 310,000; AID 743445
DNMT1 interf DR = shows spectral interference in the DNMT1 beacon assay | molecular beacon fluorescence, spectral interference counter-screen | 200 tested, under 10 active | shares compounds with DNMT1 inh | IC50, µM; call rule not given here
DNMT1 inh conf = DNMT1 inhibition confirmation, single concentration | shares compounds with DNMT1 inh | DNMT1 molecular beacon HinP1I cleavage, fluorescence | inhibition, % at 10 µM | hit rate 8% among 2,300;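 active means average inhibition of at least 30% in the single-concentration confirmation test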
DNMT1 interf = beacon fluorescence artifact counter-screen; shares compounds with DNMT1 inh; DNMT1 molecular beacon spectral interference counterscreen, fluorescence 485/520; activation (fluorescence interference), % at 10 µM; hit rate 1% among 2,300; AID 602387;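 active means activation of at least 30% at 10 µM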;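 further: DNMT1 catalytic domain with a HinP1I cleavage step and a FAM/dabcyl DNA beacon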
Of the large screens only hits and unclear results are named; the others gave an inactive call (follow-up assays come after a bar, where shown). Unless noted, no stated cut-off is given here; in the data, active means inhibition above about 50%; inactive means the rest.

CC(=O)c1ccc(NC(=O)CSc2ccc(-c3ccc(-n4cccn4)cc3)nn2)cc1	DNMT1 inh 71 (no result: NS3 helicase inh) | DNMT1 inh conf inactive | DNMT1 interf inactive
Fc1ccc(CNc2ccc(N3CCN(Cc4ccccc4)CC3)cc2)cc1	DNMT1 inh 62 | DNMT1 inh conf inactive | DNMT1 interf inactive
COC(=O)C1=C(O)/C(=C\c2ccc(CNS(=O)(=O)c3ccccc3)o2)N=C1C	none (no result: Casp6 inh)
CN(C)CC(=O)N[C@@H]1CC[C@@H](CCn2cc(C3CCCC3)nn2)O[C@@H]1CO	none (no result: DNMT1 inh, NS3 helicase inh, NSD2 inh)
CCCNC(=O)C1(S(=O)(=O)c2ccccc2)CC=CC1	DNMT1 inh 92 (no result: Casp6 inh, NSD2 inh) | DNMT1 inh conf inactive | DNMT1 interf inactive
COc1ccc(S(=O)(=O)N(C)C[C@@H]2OCCCC[C@@H](C)Oc3ccc(NC(=O)Nc4ccc(C(F)(F)F)cc4)cc3C(=O)N([C@@H](C)CO)C[C@@H]2C)cc1	none (no result: DNMT1 inh, NS3 helicase inh, NSD2 inh)
CCCNC(=O)C[C@@H]1C[C@@H]2c3cc(NC(=O)NC4CCCCC4)ccc3O[C@@H]2[C@@H](CO)O1	none (no result: DNMT1 inh, NS3 helicase inh, NSD2 inh)
O=C(Cn1nnc(-c2ccc(NC(=O)c3ccccc3F)cc2)n1)NCc1ccc(F)cc1	DNMT1 inh 77 (no result: NSD2 inh) | DNMT1 inh conf inactive | DNMT1 interf inactive
CCC(=O)N[C@@H]1C=C[C@H](CC(=O)NCCN2CCCCC2)O[C@H]1CO	none (no result: DNMT1 inh, NS3 helicase inh, NSD2 inh)
O=C(Nc1cccc(Oc2ccc(C(=O)O)c(C(=O)O)c2)c1)c1ccc(-c2ccccc2)cc1	Casp6 inh 42, DNMT1 inh 53 | DNMT1 inh conf inactive | DNMT1 interf inactive
O=C(CSc1nc(-c2ccc(F)cc2)nc2c1Cc1ccccc1O2)Nc1cccc(C(=O)O)c1	DNMT1 inh 99 | DNMT1 inh conf inactive | DNMT1 interf inactive
CN1C(=O)c2cc(NC(=O)Cc3cccs3)ccc2OC[C@H]2O[C@H](CC(=O)N[C@H]3CCN(Cc4ccccc4)C3)CC[C@H]21	none (no result: DNMT1 inh, NS3 helicase inh, NSD2 inh)
Cc1ccc(NC(=O)c2nc[nH]c2C(=O)Nc2ccccc2F)cc1	none (no result: NS3 helicase inh, NSD2 inh)
CN1C(=O)c2cc(NC(=O)c3ccc(F)c(F)c3)ccc2OC[C@@H]2O[C@@H](CC(=O)N3CCOCC3)CC[C@@H]21	none (no result: DNMT1 inh, NS3 helicase inh, NSD2 inh)
COc1ccc(/C(C)=N/Nc2ccc(C(=O)O)cc2)c(OC)c1	DNMT1 inh 56 (no result: Casp6 inh) | DNMT1 inh conf inactive | DNMT1 interf inactive
CCC1Oc2nc(SC)nnc2-c2ccccc2N1C(=O)c1ccccc1 (stereo not drawn)	DNMT1 inh 54 (no result: Casp6 inh) | DNMT1 inh conf inactive | DNMT1 interf inactive
O=C(CSc1ccsc1[N+](=O)[O-])Nc1cc(F)ccc1F	Casp6 inh 36, DNMT1 inh 70 | DNMT1 inh conf inactive | DNMT1 interf inactive
CO[C@@H]1CN(C)C(=O)c2ccc(NC(=O)Cc3ccccc3)cc2OC[C@H](C)NC[C@@H]1C	none (no result: DNMT1 inh, NS3 helicase inh, NSD2 inh)
CN(C)C(=O)c1ccc(-c2ccc([C@H]3[C@@H](CO)N4CCCCN(C(=O)C5CCCC5)C[C@H]34)cc2)cc1	none (no result: DNMT1 inh, NS3 helicase inh, NSD2 inh)
Cc1ccc(C(=O)Nc2nc(-c3ccco3)c(-c3ccco3)s2)o1	none (no result: NS3 helicase inh)
Cn1nnc(NCc2cc(Br)ccc2OCc2ccccc2F)n1	DNMT1 inh 77 | DNMT1 inh conf inactive | DNMT1 interf inactive
CCCNC(=O)C[C@@H]1CC[C@H]2[C@@H](COc3ccc(NC(=O)Cc4ccccc4)cc3C(=O)N2C)O1	none (no result: DNMT1 inh, NS3 helicase inh, NSD2 inh)
Clc1nc2ccccc2cc1/C=N/Nc1nc2ccccc2[nH]1	DNMT1 inh 55 | DNMT1 inh conf inactive | DNMT1 interf inactive
CC(=O)NC(c1cccc(F)c1)c1nc(-c2cc(F)cc(Cl)c2)cs1 (stereo not drawn)	DNMT1 inh 59 (no result: NS3 helicase inh) | DNMT1 inh conf inactive | DNMT1 interf inactive
O=C(O)CC1(c2ccccc2)C(=O)c2ccccc2C1=O	none (no result: Casp6 inh)
Cc1ccc(S(=O)(=O)N[C@H]2C=C[C@H](CC(=O)NCCN3CCCCC3)O[C@@H]2CO)cc1	none (no result: DNMT1 inh, NS3 helicase inh, NSD2 inh)
COc1cc(/C=C(\C#N)C(=O)NCC2CCCO2)cc(OC)c1OC (stereo not drawn)	DNMT1 inh 57 | DNMT1 inh conf inactive | DNMT1 interf inactive
COc1ccc(C(=O)c2sc(Nc3ccccc3)nc2N)cc1	DNMT1 inh 89 | DNMT1 inh conf inactive | DNMT1 interf inactive
COc1ccc2nc(C)cc(SCC(=O)N/N=C/c3cccc4ccccc34)c2c1	DNMT1 inh 53 (no result: Casp6 inh) | DNMT1 inh conf inactive | DNMT1 interf inactive
O=C(Nc1cc2nn(-c3ccccc3)nc2cc1Cl)c1ccco1	DNMT1 inh 75 (no result: Casp6 inh) | DNMT1 inh conf inactive | DNMT1 interf inactive
CCn1c(CC(=O)Nc2ccccc2)n[nH]c1=S	DNMT1 inh 82 | DNMT1 inh conf inactive | DNMT1 interf inactive
CC(=O)c1ccc(NC(=O)CSc2ccsc2[N+](=O)[O-])cc1	none
CC(C)(C)NC(=O)Cc1ccc(S(=O)(=O)N2CCCC2)s1	DNMT1 inh 72 (no result: Casp6 inh) | DNMT1 inh conf inactive | DNMT1 interf inactive
C[C@H]1CN([C@@H](C)CO)C(=O)c2cc(C#CC3(O)CCCC3)cnc2O[C@@H]1CN(C)C(=O)CC1CC1	none (no result: DNMT1 inh, NS3 helicase inh, NSD2 inh)
